Measured values reported in ChEMBL document CHEMBL4699631, “Antimalarial and anti-inflammatory activities of new chloroquine and primaquine hybrids: Targeting the blockade of malaria parasite transmission” (Bioorg Med Chem, 2020).
Calls of active or inactive are those of the source. The rule behind the calls is not given here.

Key:
Plasmodium falciparum = assay: Antimalarial activity against Plasmodium falciparum CQR (W2 clone) infected in human erythrocyte assessed as reduction in parasite growth incubated for 48 hrs by SYBR assay; type: functional, organism-based
Summary of the method: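 W2 parasites cultured in A+ human erythrocytes in RPMI 1640 with ALBUMAX II, candle jar, 37 °C. Rings synchronized with sorbitol, then exposed to serial dilutions at 0.5% parasitemia and 2% hematocrit for 48 h at 37 °C. Lysis buffer with SYBR Safe, 30 min in the dark, fluorescence read at ex 485 nm. IC50 from sigmoid curve fit against drug-free control.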

[1] = Cytotoxicity against monkey BGM cells assessed as reduction in cell viability incubated for 24 hrs by neutral red dye based assay; conditions: chlorocebus aethiops, read-out: MDL50
Summary of the method: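 BGM monkey kidney cells grown in RPMI 1640 with 10% heat-inactivated fetal serum and gentamicin, 5% CO2, 37 °C. Cells allowed to adhere for 24 h, then exposed to compounds at 1000–1 μg/mL for 24 h. Neutral red uptake for 3 h, formaldehyde/CaCl2 fix, alcohol-acetic acid elution, absorbance at 540 nm. Viability taken as percent of untreated cells after background subtraction. MLD50 derived from this.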

[2] = Selectivity index, ratio of MDL50 for monkey BGM cells to IC50 for Plasmodium falciparum CQR (W2 clone) infected in human Erythrocyte; type: toxicity
Summary of the method: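 SI calculated as MLD50 in BGM cells (neutral red, 24 h) divided by IC50 against P. falciparum W2 (SYBR, 48 h).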

[3] = Cytotoxicty against mouse J774.A1 cells assessed as cell viability at 12.5 uM incubated for 24 hrs by resazurin dye based assay (reference value: 100 %); conditions: read-out: Activity
Summary of the method: (§1)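 J774A.1 macrophages grown in DMEM with 10% FBS and 0.1% gentamycin, seeded at 1×10^5 cells/well. Exposed to compounds at 0, 12.5, 25, 50 or 100 μM for 24 h. Resazurin (10 μg/ml) added for 3 h, then fluorescence read. Run in triplicate. Viability given as percent of 0.2% DMSO-treated cells.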

[4] = Cytotoxicty against mouse J774.A1 cells assessed as cell viability at 25 uM incubated for 24 hrs by resazurin dye based assay (reference value: 100 %); conditions: read-out: Activity; summary of the method: as §1
[5] = Cytotoxicty against mouse J774.A1 cells assessed as cell viability at 50 uM incubated for 24 hrs by resazurin dye based assay (reference value: 100 %); conditions: read-out: Activity; summary of the method: as §1
[6] = Cytotoxicty against mouse J774.A1 cells assessed as cell viability at 100 uM incubated for 24 hrs by resazurin dye based assay (reference value: 100 %); conditions: read-out: Activity; summary of the method: as §1
Plasmodium berghei [7] = assay: Antimalarial activity against Plasmodium berghei NK65 infected in mouse assessed as parasite growth at 25 mg/kg, po administered for 3 days and measured on day 5 Giemsa staining based assay relative to control; type: functional; conditions: time 5 day
Summary of the method: (§2)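 P. berghei NK65 kept by weekly blood passage in mice. Mice inoculated i.p. with 1×10^6 infected erythrocytes, randomized after about 24 h into groups of five. Oral dosing once daily for three days, vehicle 3% DMSO in RPMI. Test compounds given at 25 mg/kg, CQ control at 20 mg/kg. Parasitemia read on Giemsa-stained thin smears on days 5 and 7 and expressed relative to untreated mice.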

Plasmodium berghei [8] = assay: Antimalarial activity against Plasmodium berghei NK65 infected in mouse assessed as parasite growth at 25 mg/kg, po administered for 3 days and measured on day 7 Giemsa staining based assay; type: functional; conditions: time 7 day; summary of the method: as §2
J774.A1 [9] = assay: Inhibition of LPS-induced TNFalpha production in mouse J774.A1 cells incubated for 24 hrs by ELISA; type: functional, cell-based; conditions: dose microM 0.5-25, time 24.0 hrs
Summary of the method: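 J774A.1 cells seeded at 2×10^6 cells/well. Pretreated with vehicle, dexamethasone 1 μM, or compounds at 0.5–25 μM. Stimulated with LPS 100 ng/ml for 24 h. Supernatants stored at −20 °C, then TNFα measured by sandwich ELISA in pg/mL. Triplicate, mean ± SEM.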

Plasmodium berghei [10] = assay: Antimalarial activity against Plasmodium berghei NK65 infected in mouse assessed as increase in mouse survival rate at 25 mg/kg, po administered for 3 days and observed for 7 days; type: functional, organism-based; conditions: time 7.0 day
J774.A1 [11] = assay: Inhibition of LPS-induced NO production in mouse J774.A1 cells incubated for 24 hrs by Griess reagent based assay; type: functional, cell-based; conditions: dose microM 0.5-25, time 24.0 hrs
Summary of the method: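 Compounds made as 10 mM DMSO stocks and diluted in medium. J774A.1 cells pre-incubated with compounds at 25 μM for screening, or 0.5–25 μM for dose-response, with dexamethasone 1 μM or 0.2% DMSO as controls. Stimulated with LPS 37.5 ng/ml plus IFNγ 25 U/ml for 24 h at 37 °C, 5% CO2. Supernatant nitrite measured by Griess at 540 nm. Triplicate, mean ± SEM.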

Plasmodium berghei [12] = assay: Antimalarial activity against Plasmodium berghei NK65 infected in mouse assessed as parasite growth at 20 mg/kg, po administered for 3 days and measured on day 5 Giemsa staining based assay relative to control; type: functional; conditions: time 5 day; summary of the method: as §2
Plasmodium berghei [13] = assay: Antimalarial activity against Plasmodium berghei NK65 infected in mouse assessed as parasite growth at 20 mg/kg, po administered for 3 days and measured on day 7 Giemsa staining based assay relative to control; type: functional; conditions: time 7 day; summary of the method: as §2
Plasmodium berghei [14] = assay: Antimalarial activity against Plasmodium berghei NK65 infected in mouse assessed as increase in mouse survival at 20 mg/kg, po administered for 3 days and observed for 7 days; type: functional, organism-based; conditions: time 7.0 day

Structure (SMILES) | IC50 (Plasmodium falciparum) [µM] | CC50 at 24 h [1] [µM] | selectivity ratio [2] | viability at 24 h, 12.5 µM [3] [%] | viability at 24 h, 25 µM [4] [%] | viability at 24 h, 50 µM [5] [%] | viability at 24 h, 100 µM [6] [%] | further results
COc1cc(NC(C)CCCNC(=O)C(=O)c2cc(Br)ccc2NC(C)=O)c2ncccc2c1 (stereo unspecified) | 2.5 | 309 | > 100 | 100 | 100 | 75.5 | 75.8 | –
CC(=O)Nc1ccccc1C(=O)C(=O)NCCCCNc1ccnc2cc(Cl)ccc12 | 0.18 | 124 | > 700 | 98.4 | 100 | 83.4 | 10.1 | Activity (Plasmodium berghei [7]): 0%; Activity (Plasmodium berghei [8]): 2%; inhibition (J774.A1 [9]): inactive
CC(=O)Nc1ccc(C)cc1C(=O)C(=O)NCCCNc1ccnc2cc(Cl)ccc12 | 0.22 | – | – | – | – | – | – | –
CC(=O)Nc1ccccc1C(=O)C(=O)NCCNc1ccnc2cc(Cl)ccc12 | 0.71 | 261 | > 300 | – | – | – | – | –
CC(=O)Nc1ccc(Cl)cc1C(=O)C(=O)NCCCNc1ccnc2cc(Cl)ccc12 | 0.12 | 30.9 | 258 | 100 | 100 | 82.7 | 10.7 | Activity (Plasmodium berghei [7]): 0%; Activity (Plasmodium berghei [8]): 0%; Activity (Plasmodium berghei [10]): Active; inhibition (J774.A1 [11]): Dose-dependent effect; inhibition (J774.A1 [9]): Dose-dependent effect
CC(=O)Nc1ccc(Cl)cc1C(=O)C(=O)NCCNc1ccnc2cc(Cl)ccc12 | 0.52 | 152 | 292 | – | – | – | – | –
COc1cc(NC(C)CCCNC(=O)C(=O)c2cc(Cl)ccc2NC(C)=O)c2ncccc2c1 (stereo unspecified) | 7.7 | 164 | > 20 | 100 | 100 | 77.6 | 54.6 | –
CC(=O)Nc1ccccc1C(F)(F)C(=O)NCCCNc1ccnc2cc(Cl)ccc12 | 0.4 | 99 | > 250 | 100 | 100 | 91.5 | 33.3 | –
CC(=O)Nc1ccccc1C(=O)C(=O)NCCCNc1ccnc2cc(Cl)ccc12 | 0.2 | 91.7 | > 400 | 100 | 100 | 89.1 | 67.6 | Activity (Plasmodium berghei [7]): 0%; Activity (Plasmodium berghei [8]): 15%; Activity (Plasmodium berghei [10]): Active
CC(=O)Nc1ccc(Br)cc1C(=O)C(=O)NCCCNc1ccnc2cc(Cl)ccc12 | 0.38 | 103 | 270 | – | – | – | – | –
CC(=O)Nc1ccc(C)cc1C(=O)C(=O)NCCNc1ccnc2cc(Cl)ccc12 | 0.49 | > 84 | > 170 | – | – | – | – | –
COc1cc(NC(C)CCCNC(=O)C(=O)c2cc(C)ccc2NC(C)=O)c2ncccc2c1 (stereo unspecified) | 25.3 | > 2160 | > 80 | – | – | – | – | –
CC(=O)Nc1ccc(Cl)cc1C(=O)C(=O)NCCCCNc1ccnc2cc(Cl)ccc12 | 3.18 | 91.1 | 29 | – | – | – | – | –
CC(=O)Nc1ccc(C)cc1C(=O)C(=O)NCCCCNc1ccnc2cc(Cl)ccc12 | 0.84 | – | – | – | – | – | – | –
CC(=O)Nc1ccccc1C(F)(F)C(=O)NCCCCNc1ccnc2cc(Cl)ccc12 | 2.7 | 140 | > 50 | 100 | 100 | 83.7 | 10.4 | –
CC(=O)Nc1ccc(Cl)cc1C(F)(F)C(=O)NCCCNc1ccnc2cc(Cl)ccc12 | 0.5 | 654 | > 1300 | 100 | 95.5 | 87.5 | 10.4 | inhibition (J774.A1 [11]): Dose-dependent effect; inhibition (J774.A1 [9]): Dose-dependent effect
COc1cc(NC(C)CCCNC(=O)C(F)(F)c2cc(Br)ccc2NC(C)=O)c2ncccc2c1 (stereo unspecified) | 3.5 | > 1820 | > 520 | – | – | – | – | –
COc1cc(NC(C)CCCNC(=O)C(F)(F)c2ccccc2NC(C)=O)c2ncccc2c1 (stereo unspecified) | 25.5 | 113 | 4 | – | – | – | – | –
CCN(CC)CCCC(C)Nc1ccnc2cc(Cl)ccc12 (stereo unspecified) [CHLOROQUINE] | – | 457 | – | – | – | – | – | Activity (Plasmodium berghei [12]): 99%; Activity (Plasmodium berghei [13]): 99%; Activity (Plasmodium berghei [14]): Active
COc1cc(NC(C)CCCNC(=O)C(F)(F)c2cc(C)ccc2NC(C)=O)c2ncccc2c1 (stereo unspecified) | 20.7 | – | – | – | – | – | – | –
COc1cc(NC(C)CCCNC(=O)C(=O)c2ccccc2NC(C)=O)c2ncccc2c1 (stereo unspecified) | 26.8 | – | – | – | – | – | – | –
